# Measured values from ChEMBL document CHEMBL4004844, “Structure-based design, synthesis and antitumoral evaluation of enulosides” (Eur J Med Chem, 2017).
# pIC50: −log10 of the molar value.
# What was measured:
# MCF7 [1] = assay: Growth inhibition of human MCF7 cells after 72 hrs by MTT assay; format: functional, cell-based; details: MCF7, 72 h
# In short: (§1)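 Cells kept in RPMI 1640 or DMEM with 10% FBS, 2 mM glutamine, penicillin/streptomycin, at 37 °C and 5% CO2. Seeded at 10⁵ cells/mL (adherent NCI-H292, MCF-7, HEP-2) or 3 × 10⁵ cells/mL (HL-60). Compounds at 0.1–25 in 0.1% DMSO for 72 h, with DMSO controls. MTT read at 595 nm. IC50 with 95% CI from nonlinear regression, two experiments.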
# HEp-2 [2] = assay: Growth inhibition of human Hep2 cells after 72 hrs by MTT assay; format: functional, cell-based; details: HEp-2, 72 h; in short: as §1
# NCI-H292 [3] = assay: Growth inhibition of human NCI-H292 cells after 72 hrs by MTT assay; format: functional, cell-based; details: NCI-H292, 72 h; in short: as §1
# HL-60 [4] = assay: Growth inhibition of human HL60 cells after 72 hrs by MTT assay; format: functional, cell-based; details: HL-60, 72 h
# [5] = Solubility in water; format: physicochemical; details: buffer
# HEp-2 [6] = assay: Growth inhibition of human Hep2 cells at 25 ug/ml after 72 hrs by MTT assay relative to control; format: functional; details: HEp-2, 72 h, read-out: GI
# In short: (§2)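 Preliminary single-concentration screen at 25 by MTT reduction. Cells seeded at 10⁵ cells/mL (adherent) or 3 × 10⁵ cells/mL (HL-60), exposed for 72 h in 0.1% DMSO. Percent growth inhibition relative to DMSO-treated controls, from absorbance at 595 nm.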
# MCF7 [7] = assay: Growth inhibition of human MCF7 cells at 25 ug/ml after 72 hrs by MTT assay relative to control; format: functional; details: MCF7, 72 h, read-out: GI; in short: as §2
# NCI-H292 [8] = assay: Growth inhibition of human NCI-H292 cells at 25 ug/ml after 72 hrs by MTT assay relative to control; format: functional; details: NCI-H292, 72 h, read-out: GI; in short: as §2
# HL-60 [9] = assay: Growth inhibition of human HL60 cells at 25 ug/ml after 72 hrs by MTT assay relative to control; format: functional; details: HL-60, 72 h, read-out: GI; in short: as §2
pIC50 (MCF7 [1]),pIC50 (NCI-H292 [3]),pIC50 (HL-60 [4]),solubility [5],SMILES,pIC50 (HEp-2 [2]),inhibition of growth at 25 µg/mL (HEp-2 [6]) [%],inhibition of growth at 25 µg/mL (MCF7 [7]) [%],inhibition of growth at 25 µg/mL (NCI-H292 [8]) [%],inhibition of growth at 25 µg/mL (HL-60 [9]) [%]
4.44,4.62,5.01,–,CC(C)O[C@@H]1C=CC(=O)[C@@H](CO)O1,4.46,–,–,–,–
4.74,4.81,4.97,–,CCCO[C@@H]1C=CC(=O)[C@@H](CO)O1,4.87,–,–,–,–
4.79,4.99,5.31,–,C=CCO[C@@H]1C=CC(=O)[C@@H](CO)O1,4.58,–,–,–,–
–,4.90,5.60,–,C#CCCO[C@@H]1C=CC(=O)[C@@H](CO)O1,5.15,–,–,–,–
4.96,5.59,4.88,–,O=C1C=C[C@@H](OC2CCCCC2)O[C@@H]1CO,5.12,–,–,–,–
–,4.45,5.10,Soluble,COCCOCCOCCO[C@@H]1C=CC(=O)[C@@H](CO)O1,4.49,–,–,–,–
4.98,5.18,5.03,–,C#CCO[C@@H]1C=CC(=O)[C@@H](CO)O1,4.81,–,–,–,–
–,4.74,5.46,–,CCO[C@@H]1C=CC(=O)[C@@H](CO)O1,5.24,100,97.2,100,100
4.95,5.42,4.56,–,O=C1C=C[C@@H](OCc2ccccc2)O[C@@H]1CO,5.07,–,–,–,–
–,–,–,–,CCO[C@@H]1C=C[C@H](OC(C)=O)[C@@H](COC(C)=O)O1,–,9.3,5.1,2.1,12.3
4.68,4.70,5.38,–,O=C1C=C[C@@H](OC2CCCC2)O[C@@H]1CO,5.10,–,–,–,–
–,–,–,–,CCO[C@@H]1C=C[C@H](O)[C@@H](CO)O1,–,12.5,20.4,17.4,31.4
6.22,6.22,–,–,COc1cccc2c1C(=O)c1c(O)c3c(c(O)c1C2=O)C[C@@](O)(C(=O)CO)C[C@@H]3O[C@H]1C[C@H](N)[C@H](O)[C@H](C)O1 [DOXORUBICIN],5.89,–,–,–,–
